Where two headings read alike, the source gives them in different places.
Columns and labels:
[1] = Viability of uninfected PBMCs; assay type: cell-based, human; conditions: human, CC50, uninfected PBMCs, Viacount dye
PBMCs = assay: Viability of uninfected PBMCs; assay type: cell-based, human; conditions: 6 days, Viacount dye
J-Lat 9.2 cells = assay: LRA-induced provirus expression; assay type: cell-based; conditions: J-Lat 9.2, 24 h
J-Lat 10.6 cells [2] = assay: LRA-induced provirus expression; assay type: cell-based; conditions: J-Lat 10.6, 24 h
OM-10.1 cells = assay: TNFα-induced provirus expression; assay type: cell-based; conditions: 24 h, read-out: TNFα EC50, inhibition of provirus expression
How it was run: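 OM-10.1 cells seeded at 200,000 cells/well and co-treated with 1 ng/mL TNFα plus test compound or 0.1% DMSO for 24 h. Cells were fixed, permeabilized, stained for intracellular p24Gag (KC57-RD1) and scored on live-gated cells by flow cytometry. EC50s were derived after normalizing to TNFα-only controls.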

Jurkat cells = assay: Jurkat cell viability, 24 h; assay type: cell-based; conditions: 0.3 μM
J-Lat 10.6 cells [3] = assay type: cell-based
class I and II HDAC = assay: Cellular HDAC activity assay; assay type: cell-based
[4] = system: HIV RNA in CD4+ T cell culture supernatants; assay: Spontaneous viral RNA production in primary CD4+ T cells from donors with HIV; assay type: cell-based, human
primary CD4+ T cells = assay: Live cell counting of primary CD4+ T cell cultures; assay type: cell-based, human; conditions: 30 nM
How it was run: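 CD4+ T cells came from five HIV-infected donors on suppressive ART (<50 copies/mL for ≥3 years), isolated from PBMCs by negative selection. 10⁶ cells per 1 mL R20+ (20% FBS) received 0.1% DMSO or 30 nM test compound for 24 h. Alternatively: 72 h treatment, wash, re-treatment in R20+ plus IL-2 for 72–96 h, wash, then 24 h compound-free. Cells were counted visually by trypan blue.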

[5] = read-out: TNFα EC50, inhibition of provirus expression
[6] = 30 nM for 6 – 7 days, washed, 24 hours without compound

CN1CC[C@H](c2c(O)cc(O)c3c(=O)cc(-c4ccccc4Cl)oc23)[C@H](O)C1 [Flavopiridol, flavopiridol] gave a CC50 at 6 days [1] of 250 ± 60 nM, a CC50 (PBMCs) of 220 ± 40 nM and an EC50 (J-Lat 9.2 cells; read-out: Panobinostat EC50, inhibition of provirus expression) of 28 ± 3 nM. For the same compound, the EC50 (J-Lat 9.2 cells; read-out: Prostratin EC50, inhibition of provirus expression) was 9 ± 1 nM, the EC50 (J-Lat 9.2 cells; [5]) was 8 ± 0.4 nM and the EC50 (J-Lat 10.6 cells [2]; read-out: HMBA EC50, inhibition of provirus expression) was 99 ± 2 nM. For the same compound, the EC50 (J-Lat 10.6 cells [2]; read-out: JQ1 EC50, inhibition of provirus expression) was 14 ± 2 nM, the EC50 (J-Lat 10.6 cells [2]; [5]) was 19 ± 1 nM and the EC50 (OM-10.1 cells) was 13 ± 0.8 nM. For the same compound, the “viability reduced vs 0.1% DMSO” value (Jurkat cells) was 38.8 ± 25%, the “GFP expression 14 days following washout, % of control levels” value (J-Lat 10.6 cells [3]; 10 nM for 21 days, J-Lat 10.6) was 59.7 ± 15.2% and the “GFP expression 24 hours after washing, % of control GFP levels” value (J-Lat 10.6 cells [3]; 10 nM for 21 days, washed, 24 h drug-free, J-Lat 10.6) was 32.4 ± 3.6%. The “GFP expression before wash-out, % of untreated cells” value (J-Lat 10.6 cells [3]; 10 nM, 21 days, J-Lat 10.6) was 26.2 ± 9.6%, the “reduction of spontaneous GFP expression vs 0.1% DMSO” value (J-Lat 10.6 cells [3]; 10 nM, 21 days, J-Lat 10.6) was 73.8 ± 9.6% and the “duration of reinforced latency following withdrawal in vitro” value (J-Lat 10.6 cells [3]; J-Lat 10.6, after 21 days' treatment) was at least 14 days. For the same compound, the IC50 (class I and II HDAC; read-out: HDAC Inhibition IC50, Jurkat cells, 90 min, HDAC-Glo I/II) was over 1000 nM, the “HDAC inhibition” value (class I and II HDAC; up to 1 μM, Jurkat) was “no HDAC inhibition was observed” and the “average reduction in total viral RNA across all cultures” value [4, 6] was 96.8%. The “cultures with reduced viral RNA production” value [4, 6] was 4 of 5, the “cultures with no viral RNA detected” value ([4]; 30 nM for 6 – 7 days, washed, 24 hours, limit of detection 200 copies/mL) was “two” and the “average increase in viral RNA vs 0.1% DMSO” value ([4]; 30 nM, 24 hours) was 7.1 fold. For the same compound, the “HIV RNA in culture supernatant” value ([4]; 30 nM, 24 hours, CD4+ T cells from five donors with HIV) was 1.7*10^9 ± 3.1*10^9 viral copies/mL, the live cell count (primary CD4+ T cells; 24 hours) was 1.2*10^6 ± 5.6*10^5 cells/mL and the live cell count (primary CD4+ T cells; after 6 – 7 days) was 1.3*10^6 ± 3.9*10^5 cells/mL.

Source: paper PMC8052299 (Biochemical pharmacology, 2021)
